From ChEMBL document CHEMBL4196055, “Synthesis and biological evaluation of α-santonin derivatives as anti-hepatoma agents” (Eur J Med Chem, 2018)

Tests used:
[1] = tested on: QGY-7703; experiment: Induction of apoptosis in human QGY7703 cells assessed as increase in cleaved PARP level after 24 hrs by Western blot analysis; type: functional, cell-based
How it was run: (§1)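 QGY-7703 cells subcultured for 24 h, then given compound for 24 h, with DMSO as control. Lysates in buffer with protease inhibitors, protein measured by BCA, equal amounts run on 10% SDS-PAGE and moved to PVDF. Blocked in 5% milk, probed overnight at 4 °C for PARP, cleaved caspase 3, pro-caspase 3 and pro-caspase 9 (1:1000), with GAPDH loading control. IRDye secondaries, densitometry reported as grayscale values.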

[2] = tested on: QGY-7703; experiment: Induction of apoptosis in human QGY7703 cells assessed as early apoptotic cells at 10 uM after 24 hrs by Annexin-V FITC/propidium iodide staining based flow cytometric analysis (reference value: 0.8 to 1%); type: functional
How it was run: (§2)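 Assay in QGY-7703 cells kept in RPMI 1640 with 10% FBS. Seeded at 5 × 10^5 cells/well for 24 h, then treated for 24 h with 5, 10 or 15 μM compound, DMSO as control. Annexin V-FITC/PI staining for 15 min at room temperature in the dark, then immediate flow cytometry to count the apoptotic fractions.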

[3] = tested on: QGY-7703; experiment: Induction of apoptosis in human QGY7703 cells assessed as early apoptotic cells at 15 uM after 24 hrs by Annexin-V FITC/propidium iodide staining based flow cytometric analysis (reference value: 0.8 to 1%); type: functional; how it was run: as §2
[4] = tested on: QGY-7703; experiment: Induction of apoptosis in human QGY7703 cells assessed as viable cells at 10 uM after 24 hrs by Annexin-V FITC/propidium iodide staining based flow cytometric analysis (reference value: 94.2 to 94.3%); type: functional; settings: QGY-7703, 24 h, read-out: Activity; how it was run: as §2
[5] = tested on: QGY-7703; experiment: Induction of apoptosis in human QGY7703 cells assessed as late apoptotic cells at 15 uM after 24 hrs by Annexin-V FITC/propidium iodide staining based flow cytometric analysis (reference value: 4.1 to 4.3%); type: functional; how it was run: as §2
[6] = tested on: SMMC-7721; experiment: Antiproliferative activity against human SMMC7721 cells after 24 hrs by CCK-8 assay; type: functional, cell-based; settings: SMMC-7721, 24 h
How it was run: (§3)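 Cells in 10% FBS medium with penicillin/streptomycin at 37 °C, 5% CO2; HepG-2 in DMEM, QGY-7703, SMMC-7721 and QSG-7701 in RPMI 1640. Seeded 2 × 10^5 cells/well, grown 24 h, then exposed to five concentrations of compound or 1% DMSO vehicle for 24 h. CCK-8 added for 1 h, absorbance read at 450 nm; IC50 derived from the 5-dose data.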

[7] = tested on: QGY-7703; experiment: Induction of apoptosis in human QGY7703 cells assessed as early apoptotic cells at 5 uM after 24 hrs by Annexin-V FITC/propidium iodide staining based flow cytometric analysis (reference value: 0.8 to 1%); type: functional; how it was run: as §2
[8] = tested on: QGY-7703; experiment: Induction of apoptosis in human QGY7703 cells assessed as late apoptotic cells at 10 uM after 24 hrs by Annexin-V FITC/propidium iodide staining based flow cytometric analysis (reference value: 4.1 to 4.3%); type: functional; how it was run: as §2
[9] = tested on: QGY-7703; experiment: Induction of apoptosis in human QGY7703 cells assessed as increase in cleaved caspase 3 level after 24 hrs by Western blot analysis; type: functional, cell-based; how it was run: as §1
[10] = tested on: HepG2; experiment: Antiproliferative activity against human HepG2 cells after 24 hrs by CCK-8 assay; type: functional, cell-based; settings: HepG2, 24 h; how it was run: as §3
[11] = tested on: QGY-7703; experiment: Induction of apoptosis in human QGY7703 cells assessed as necrotic cells at 5 uM after 24 hrs by Annexin-V FITC/propidium iodide staining based flow cytometric analysis (reference value: 0.6 to 0.7%); type: functional; how it was run: as §2
[12] = tested on: QGY-7703; experiment: Antiproliferative activity against human QGY7703 cells after 24 hrs by CCK-8 assay; type: functional, cell-based; settings: QGY-7703, 24 h; how it was run: as §3
[13] = tested on: QGY-7703; experiment: Induction of apoptosis in human QGY7703 cells assessed as viable cells at 15 uM after 24 hrs by Annexin-V FITC/propidium iodide staining based flow cytometric analysis (reference value: 94.2 to 94.3%); type: functional; settings: QGY-7703, 24 h, read-out: Activity; how it was run: as §2
[14] = tested on: QGY-7703; experiment: Induction of apoptosis in human QGY7703 cells assessed as necrotic cells at 15 uM after 24 hrs by Annexin-V FITC/propidium iodide staining based flow cytometric analysis (reference value: 0.6 to 0.7%); type: functional; how it was run: as §2
[15] = tested on: HepG2; experiment: Antiproliferative activity against human HepG2 cells at 10 uM after 24 hrs by CCK-8 assay relative to control; type: functional
How it was run: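 HepG-2 grown in DMEM with 10% FBS and penicillin/streptomycin (37 °C, 5% CO2). Seeded 2 × 10^5 cells/well for 24 h, then given a single 10 μM dose or 1% DMSO vehicle for 24 h. CCK-8 reagent for 1 h, A450 read, and percent inhibition calculated against untreated control cells.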

[16] = tested on: QGY-7703; experiment: Induction of apoptosis in human QGY7703 cells assessed as decrease in pro-caspase 9 level after 24 hrs by Western blot analysis; type: functional, cell-based; how it was run: as §1
[17] = tested on: QGY-7703; experiment: Induction of apoptosis in human QGY7703 cells assessed as viable cells at 5 uM after 24 hrs by Annexin-V FITC/propidium iodide staining based flow cytometric analysis (reference value: 94.2 to 94.3%); type: functional; settings: QGY-7703, 24 h, read-out: Activity; how it was run: as §2
[18] = tested on: QGY-7703; experiment: Induction of apoptosis in human QGY7703 cells assessed as necrotic cells at 10 uM after 24 hrs by Annexin-V FITC/propidium iodide staining based flow cytometric analysis (reference value: 0.6 to 0.7%); type: functional; how it was run: as §2
[19] = Antiproliferative activity against human QSG7701 cells after 24 hrs by CCK-8 assay; type: cell-based; settings: QSG7701, 24 h; how it was run: as §3
[20] = tested on: QGY-7703; experiment: Induction of apoptosis in human QGY7703 cells assessed as late apoptotic cells at 5 uM after 24 hrs by Annexin-V FITC/propidium iodide staining based flow cytometric analysis (reference value: 4.1 to 4.3%); type: functional; how it was run: as §2

SMILES | Activity [1] | Activity [2] | Activity [3] | viability at 10 µM [4] | Activity [5] | IC50 [6] | Activity [7] | Activity [8] | Activity [9] | IC50 [10] | Activity [11] | IC50 [12] | viability at 15 µM [13] | Activity [14] | Activity [15] | Activity [16] | viability at 5 µM [17] | Activity [18] | IC50 [19] | Activity [20]
C=C1C(=O)O[C@@H]2C3=C(C)[C@@H](OC(=O)/C=C/c4ccc(Cl)cc4)CC3[C@](C)(OC(C)=O)CC[C@@H]12 (stereo not given in full) | Dose-dependent effect | 11.3% | 38.1% | 69.7% | 31.7% | 4.08 µM | 16.6% | 18.8% | Dose-dependent effect | 7.51 µM | 0% | 3.06 µM | 29.6% | 0.5% | 62.92% | Dose-dependent effect | 81.6% | 0.2% | > 100 µM | 1.8%
C=C1C(=O)O[C@@H]2C3=C(C)[C@@H](OC(=O)c4ccc(Cl)cc4)CC3[C@](C)(OC(C)=O)CC[C@@H]12 (stereo not given in full) | Dose-dependent effect | 15.5% | 24.4% | 63.6% | 63.4% | 4.24 µM | 20.6% | 20.6% | Dose-dependent effect | 7.1 µM | 0% | 10.1 µM | 11.6% | 0.6% | 72.69% | Dose-dependent effect | 77.7% | 0.3% | 46.9 µM | 1.7%
